Measured values pooled from the literature.
Protocols differ between the studies behind these lines.
Target: Tyrosine-protein kinase SYK (SYK, Homo sapiens, UniProt P43405)

Compound | effect on | mode | method | tested at | endpoint | value
Cn1cc(-c2cccc(N3CCc4c(sc5c4CC(C)(C)C5)C3=O)c2CO)cc(Nc2ccncn2)c1=O | enzyme activity | inhibitor |  | 1 µM | inhibition | 0%
Nc1ncc(-c2nc(N3CCOCC3)nc(N3CCOCC3)n2)c(C(F)F)n1 | binding |  | competition with immobilised ligand | 10 µM | remaining binding | 61%
N#CC1(c2ccccn2)CCN(Cc2cc(C(=O)O)c(=O)n3ccccc23)CC1 | cell-free assay |  | competition with immobilised ligand | 1 µM | remaining binding | 92%
O=c1[nH]c2ccccc2n1C1CCN(Cc2ccc(-c3[nH]c4cc5ncnc5cc4nc3-c3ccccc3)cc2)CC1 | cell-free assay |  |  | 0.5 µM | remaining signal | 97.9%
Cc1nn(C)cc1-c1nc2c(N3CCN(Cc4ccc(Cl)cc4)CC3)c(Cl)cnc2[nH]1 | binding |  | competition with immobilised ligand | 1 µM | remaining binding | 100%
C#Cc1n[nH]c2c(-c3cn([C@@H](C)c4ccccn4)c(=O)[nH]c3=O)cc(F)cc12 | enzyme activity | inhibitor |  | 0.1 µM | inhibition | 3.3%
Cn1cncc1[C@@](O)(COc1ccc(C#N)cc1-c1ccc(OC(F)(F)F)cc1)c1ccc(C#N)cc1 | cell-free assay |  | competition with immobilised ligand | 1 µM | remaining binding | 100%
COc1ncccc1-c1cnn2ccc(N3CCN(C(=O)OC(C)C)CC3)nc12 | binding |  | competition with immobilised ligand | 1 µM | remaining binding | 100%
Cn1cc(-c2cc(F)cc(N3CCn4c(cc5c4CCCC5)C3=O)c2CO)cc(Nc2ccc(N3CCN(C4COC4)CC3)cn2)c1=O | enzyme activity | inhibitor |  | 0.1 µM | inhibition | 12%
